We go through one compound from ChEMBL document CHEMBL4613273, “Discovery of Aryl Formyl Piperidine Derivatives as Potent, Reversible, and Selective Monoacylglycerol Lipase Inhibitors” (J Med Chem, 2020).

One data set concerns the target T1, Monoglyceride lipase (Homo sapiens, UniProt Q99685).
T1 sequence (Q99685 whole entry): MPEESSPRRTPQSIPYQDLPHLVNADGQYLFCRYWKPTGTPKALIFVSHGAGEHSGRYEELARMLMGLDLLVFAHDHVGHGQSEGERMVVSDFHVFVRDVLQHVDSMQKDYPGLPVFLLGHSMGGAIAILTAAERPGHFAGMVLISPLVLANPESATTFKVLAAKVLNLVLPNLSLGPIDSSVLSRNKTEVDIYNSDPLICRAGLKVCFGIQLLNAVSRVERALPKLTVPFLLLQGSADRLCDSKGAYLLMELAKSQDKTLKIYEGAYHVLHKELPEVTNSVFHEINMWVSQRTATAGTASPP
Nature of the data set: Inhibition of human recombinant MAGL pre-incubated for 5 mins before MAGL substrate addition and further incubated for 10 mins.

The target in data set [1] is T2, Fatty-acid amide hydrolase 1 (Homo sapiens) (UniProt O00519).
T2 sequence (whole entry): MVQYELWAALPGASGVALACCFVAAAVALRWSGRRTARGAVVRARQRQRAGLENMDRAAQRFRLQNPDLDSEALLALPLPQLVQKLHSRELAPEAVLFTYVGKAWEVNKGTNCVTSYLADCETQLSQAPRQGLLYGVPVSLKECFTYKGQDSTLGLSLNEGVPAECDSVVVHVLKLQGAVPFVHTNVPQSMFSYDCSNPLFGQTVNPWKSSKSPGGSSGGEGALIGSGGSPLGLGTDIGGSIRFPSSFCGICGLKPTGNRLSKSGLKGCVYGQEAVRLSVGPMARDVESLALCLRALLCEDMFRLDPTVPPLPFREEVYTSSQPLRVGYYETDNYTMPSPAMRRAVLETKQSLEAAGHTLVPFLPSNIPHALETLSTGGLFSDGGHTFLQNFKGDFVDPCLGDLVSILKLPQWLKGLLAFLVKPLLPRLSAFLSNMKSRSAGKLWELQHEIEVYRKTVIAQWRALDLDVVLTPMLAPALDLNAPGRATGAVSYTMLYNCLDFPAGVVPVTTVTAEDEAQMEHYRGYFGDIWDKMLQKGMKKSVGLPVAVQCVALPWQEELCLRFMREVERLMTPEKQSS
Nature of the data set: Inhibition of human recombinant FAAH at 100 uM pre-incubated for 5 mins before substrate addition and further incubated for 30 mins by fluorescence assay relative to control.

A further data set deals with Cannabinoid receptor 1 (Homo sapiens, UniProt P21554). Put plainly: Inhibition of CB1 receptor (unknown origin) expressed in Flpin-CHO cells incubated for 10 mins by Eu-cAMP tracer based cAMP accumulation assay. In kind it is functional, cell-based.
For the next data set, the species on record is Homo sapiens. Nature of the data set: Selectivity index, ratio of IC50 for inhibition of human recombinant FAAH to IC50 for inhibition of human recombinant MAGL.
A short description of data set [2]: Stability in rat liver microsomes assessed as parent compound remaining level at 100 uM pre-incubated for 5 mins before NADPH addition and measured after 60 mins by UPLC-MS/MS analysis. Type of data set: ADME, Microsome. The settings on record: read-out: Stability. The procedure, abridged: (§1)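 Liver microsomes from human, mouse and rat were incubated with the compound. Remaining parent compound was followed at several time points up to 60 min and expressed as percent remaining.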
In general terms: Liver microsomes are a subcellular fraction often used to study metabolism.

Data set [3] is described as follows: Stability in human liver microsomes assessed as parent compound remaining level at 100 uM pre-incubated for 5 mins before NADPH addition and measured after 60 mins by UPLC-MS/MS analysis. In kind it is ADME, Microsome. The settings on record: read-out: Stability. The gist of the method: as §1
Data set [4] in a line: AUC (0 to infinity) in Sprague-Dawley rat plasma at 10 mg/kg, iv measured over 1 to 300 mins post dose by LC-MS/MS analysis. In kind it is ADME, organism-based. Further details: dose 10 mg/kg, time infinity, route intravenous. The settings on record: in vivo.
Data set [5] can be described thus: Half life in Sprague-Dawley rat plasma at 10 mg/kg, iv measured over 1 to 300 mins post dose by LC-MS/MS analysis. Type of data set: ADME, organism-based.
The nature of data set [6]: Cmax in Sprague-Dawley rat plasma at 10 mg/kg, iv measured over 1 to 300 mins post dose by LC-MS/MS analysis. In kind it is ADME, organism-based. Further details: dose 10 mg/kg, route intravenous.
A short description of data set [7]: AUC (0 to infinity) in Sprague-Dawley rat plasma at 10 mg/kg, ig measured over 1 to 300 mins post dose by LC-MS/MS analysis. Type of data set: ADME, organism-based. Details: dose 10 mg/kg, route […], time infinity. The settings on record: in vivo, po.
Data set [8] in a line: Tmax in Sprague-Dawley rat plasma at 10 mg/kg, ig measured over 1 to 300 mins post dose by LC-MS/MS analysis. Type of data set: ADME, organism-based. The settings on record: po.
Data set [9] in a line: Protein binding in rat plasma at 20 to 500 ng/mL by ultracentrifugation assay. In kind it is ADME, cell-free. The settings on record: read-out: PPB (converted). The procedure, abridged:
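Binding to rat plasma proteins was measured by ultracentrifugation across 20–500 ng/mL of compound.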

Data set [10] concerns Mus musculus. Nature of the data set: Antidepressant activity in ICR mouse model of reserpine-induced depression assessed as reduction in awakening at 4 to 16 mg/kg, sc for 6 days followed by reserpine injection 2 hrs after last compound dose and measured after 2 hrs. In kind it is functional, organism-based. The gist of the method: (§2)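 In mice, depression was induced with reserpine 4 mg/kg, and the compound was given s.c. at 4, 8 or 16 mg/kg. Controls received phosphate buffer alone. Awakening, finger contact, fear, head touch, autonomous movement, straight and eyelid closure were scored. Data are mean ± SD of 3 independent experiments.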

The subject of data set [11] is Mus musculus. Put plainly: Antidepressant activity in ICR mouse model of reserpine-induced depression assessed as reduction in finger contact at 4 to 16 mg/kg, sc for 6 days followed by reserpine injection 2 hrs after last compound dose and measured after 2 hrs. Type of data set: functional, organism-based. The gist of the method:
as §2

In data set [12] the test system is Mus musculus. Nature of the data set: Antidepressant activity in ICR mouse model of reserpine-induced depression assessed as reduction in fear at 4 to 16 mg/kg, sc for 6 days followed by reserpine injection 2 hrs after last compound dose and measured after 2 hrs. In kind it is functional, organism-based. The gist of the method:
as §2

The test system of data set [13] is Mus musculus. Put plainly: Antidepressant activity in ICR mouse model of reserpine-induced depression assessed as reduction in head touch at 4 to 16 mg/kg, sc for 6 days followed by reserpine injection 2 hrs after last compound dose and measured after 2 hrs. In kind it is functional, organism-based. The gist of the method: as §2
Data set [14] relates to Mus musculus. Nature of the data set: Antidepressant activity in ICR mouse model of reserpine-induced depression assessed as reduction in autonomous movement at 4 to 16 mg/kg, sc for 6 days followed by reserpine injection 2 hrs after last compound dose and measured after 2 hrs. Type of data set: functional, organism-based. The procedure, abridged:
as §2

Data set [15] concerns Mus musculus. Nature of the data set: Antidepressant activity in ICR mouse model of reserpine-induced depression assessed as immobility time at 5 mg/kg, ig by forced swim test (reference value: 136.84 +/- 46.69 secs). Type of data set: functional.
The subject of data set [16] is Mus musculus. Put plainly: Antidepressant activity in ICR mouse model of reserpine-induced depression assessed as immobility time at 5 mg/kg, ig by tail suspension test (reference value: 132.38 +/- 44.51 secs). Type of data set: functional.
A short description of data set [17]: Cmax in Sprague-Dawley rat brain at 10 mg/kg, ig measured over 5 to 720 mins post dose by LC-MS/MS analysis.
Data set [18] is described as follows: Half life in Sprague-Dawley rat brain at 10 mg/kg, ig measured over 5 to 720 mins post dose by LC-MS/MS analysis.
Data set [19] is described as follows: AUC (0 to t) in Sprague-Dawley rat brain at 10 mg/kg, ig measured over 5 to 720 mins post dose by LC-MS/MS analysis. The settings on record: in vivo.
The nature of data set [20]: Bioavailability (0 to infinity) in Sprague-Dawley rat plasma at 10 mg/kg, ig measured over 1 to 300 mins post dose by LC-MS/MS analysis.

Each structure is given as a SMILES string. The source made the active and inactive calls. No cut-off for these calls is given here. A value given as a limit tells only on which side of the number the result lay.

Sequence of Cannabinoid receptor 1 (P21554 whole entry): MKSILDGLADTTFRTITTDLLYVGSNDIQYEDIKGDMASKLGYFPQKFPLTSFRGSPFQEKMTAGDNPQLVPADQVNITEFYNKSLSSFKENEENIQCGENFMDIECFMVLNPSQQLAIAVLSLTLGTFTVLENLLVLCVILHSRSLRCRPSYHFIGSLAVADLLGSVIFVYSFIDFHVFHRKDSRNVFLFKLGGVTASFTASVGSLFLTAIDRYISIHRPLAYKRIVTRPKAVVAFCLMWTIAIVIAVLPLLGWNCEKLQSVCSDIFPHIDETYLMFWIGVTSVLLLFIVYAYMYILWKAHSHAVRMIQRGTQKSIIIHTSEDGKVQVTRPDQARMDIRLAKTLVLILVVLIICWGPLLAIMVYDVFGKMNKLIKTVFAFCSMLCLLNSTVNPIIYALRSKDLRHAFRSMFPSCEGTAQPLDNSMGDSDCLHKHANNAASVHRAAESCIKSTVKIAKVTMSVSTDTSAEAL

As to `O=C(Nc1cccc(Cl)c1)C1CCN(C(=O)c2ccc3ccccc3c2)CC1`, the IC50 on Monoglyceride lipase worked out at 14.7 nM. For the same compound, the inhibition in [1] came out at 41.3%. Further, the EC50 at Cannabinoid receptor 1 is more than 10000 nM. The Ratio IC50 in the data set filed under Homo sapiens came to 6780. Moreover, the remaining at 1 h, 100 µM in data set [2] came out at 17.3%; in data set [3], 88.5%. For the same compound, the AUC in [4] worked out at 82362.19 µg·min/L; in data set [7] it was 17791.86 µg·min/L. For the same compound, the values for the half-life in data set [5] and in [18] were 1.1 h and 2.44 h, respectively. Also, the Cmax turned out to be 5480 ng/mL in data set [6] and 16.6 ng/mL in data set [17]. For the same compound, the Tmax in [8] was 0.567 h. In addition, the fraction unbound in data set [9] was 0.229. In addition, the outcome in the data set on Mus musculus [10], in the data set with Mus musculus [11], in the data set on Mus musculus [12], in the data set with Mus musculus [13] and in the data set with Mus musculus [14] was Active. For the same compound, the Time in the data set on Mus musculus [15] was 89.38 s; with Mus musculus [16] it was 89.87 s. The AUCt in [19] was 3582.71 µg·min/L. Further, the bioavailability in [20] worked out at 21.6%.

In general, IC50 refers to the concentration at which inhibition is half-maximal. The term inhibition denotes the relative decrease from the control value, in per cent. In general, EC50 refers to the concentration needed to bring the measured effect to its halfway point. For orientation: AUC means the area under the concentration-time curve, a measure of exposure. Broadly, the half-life is how long it takes for the measured level to halve. A lower half-life goes with fast loss. For orientation: Cmax means the peak of the concentration-time curve. Broadly, the Tmax is the time from dosing to the highest level. Broadly, the bioavailability is the share of a dose that reaches the circulation, judged against a reference dose that is usually intravenous. Low values mean little systemic uptake, high ones much systemic uptake.
